ChEMBL document CHEMBL3085690, “Naturally occurring antimicrobial peptide OH-CATH30 selectively regulates the innate immune response to protect against sepsis” (J Med Chem, 2013)
Activity calls are given as the source filed them. Peptide text beside a SMILES is read from it.

Experiments:
BMDM [1] = assay: Induction of CCL3 mRNA up-regulation in mouse BMDM at 20 ug/ml after 3 hrs by qRT-PCR analysis; assay type: functional
In short: (§1)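 Murine BMDMs stimulated with peptide, then target mRNA quantified by qRT-PCR. Expression normalized to GAPDH, with untreated cells set to 1.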

BMDM [2] = assay: Increase of IL-6 protein level in mouse BMDM at 20 ug/ml after 18 hrs by ELISA; assay type: functional
In short: (§2)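 Bone marrow-derived macrophages (RPMI 1640, 10% FCS, 20% L929-conditioned medium) stimulated with peptide for 18 h. Cytokines and chemokines in culture supernatant quantified by sandwich ELISA. Mean ± SD from three independent experiments, unpaired t test.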

BMDM [3] = assay: Increase of CXCL2 production in mouse BMDM after 6 hrs by ELISA in presence of KN-62; assay type: functional
Mus musculus [4] = assay: Stimulation of innate immune response in Kunming mouse infected with Pseudomonas aeruginosa ATCC 27853 assessed as effect on TNFalpha production in peritoneal lavage at 10 mg/kg, ip after 5 hrs by ELISA; assay type: functional, organism-based; design: dose 10 mg/kg
Mus musculus [5] = assay: Stimulation of innate immune response in neutropenic Kunming mouse infected with Pseudomonas aeruginosa ATCC 27853 assessed as increase of number of neutrophils and inflammatory monocytes in peritoneal lavage at 10 mg/kg, ip up to 24 hrs; assay type: functional, organism-based; design: dose 10 mg/kg
In short: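 Mice were made neutropenic with ip cyclophosphamide, 150 mg/kg on day 0 and 100 mg/kg on day 3. They were then injected ip with peptide at 10 mg/kg. Peritoneal cells were collected up to 24 h afterwards and typed by flow cytometry after GR1/F4/80 staining.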

BMDM [6] = assay: Increase of TNFalpha protein level in mouse BMDM at 20 ug/ml after 18 hrs by ELISA; assay type: functional; in short: as §2
BMDM [7] = assay: Induction of CXCL11 mRNA up-regulation in mouse BMDM at 20 ug/ml after 3 hrs by qRT-PCR analysis; assay type: functional; in short: as §1
Mus musculus [8] = assay: Stimulation of innate immune response in Kunming mouse infected with Escherichia coli ATCC 25922 assessed as reduction of bacterial burden in peritoneal lavage by measuring survival rate at 10 mg/kg, ip administered 5 hrs before bacterial infection measured up to 7 days; assay type: functional, organism-based; design: dose 10 mg/kg
In short: (§3)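 Peptide at 10 mg/kg ip was given 5 h before ip challenge with E. coli 25922 (2.5 × 10^8 CFU), P. aeruginosa 27853 (8 × 10^7 CFU) or S. aureus 25923 (2 × 10^8 CFU) per mouse. Viable bacteria were counted in peritoneal lavage collected in 2 mL of cold saline (n = 7, 6 and 8 respectively; unpaired t test). Survival was recorded for up to 7 days.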

BMDM [9] = assay: Induction of CXCL5 mRNA up-regulation in mouse BMDM at 20 ug/ml after 3 hrs by qRT-PCR analysis; assay type: functional; in short: as §1
Mus musculus [10] = assay: Stimulation of innate immune response in Kunming mouse assessed as increase of CXCL1 level in peritoneal lavage at 10 mg/kg, ip after 5 hrs; assay type: functional, organism-based; design: dose 10 mg/kg
In short: (§4)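 Female Kunming mice (18−22 g) received a single ip injection of peptide at 10 mg/kg in sterile saline. Peritoneal lavage was collected in 2 mL of cold sterile saline 5 h later, and cytokines and chemokines were measured by ELISA. Data are mean ± SD from four mice, compared by unpaired t test.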

RAW264.7 [11] = assay: Inhibition of LPS-induced IL-6 production in mouse RAW264.7 cells 2 to 50 ug/ml after 6 hrs by ELISA; assay type: functional, cell-based
RAW264.7 [12] = assay: Inhibition of LTA-induced TNFalpha production in mouse RAW264.7 cells 2 to 50 ug/ml after 6 hrs by ELISA; assay type: functional, cell-based
BMDM [13] = assay: Induction of CCL2 mRNA up-regulation in mouse BMDM at 20 ug/ml after 3 hrs by qRT-PCR analysis; assay type: functional; in short: as §1
THP-1 = assay: Increase of cytokine production in PMA-differentiated human THP1 cells by ELISA; assay type: functional, cell-based
Mus musculus [14] = assay: Stimulation of innate immune response in Kunming mouse assessed as increase of IL-10 level in peritoneal lavage at 10 mg/kg, ip after 5 hrs; assay type: functional, organism-based; design: dose 10 mg/kg; in short: as §4
[15] = Increase of CXCL2 protein level in mouse BMDM at 10 ug/ml after 18 hrs by ELISA; assay type: functional; in short: as §2
Mus musculus [16] = assay: Stimulation of innate immune response in Kunming mouse infected with Pseudomonas aeruginosa ATCC 27853 assessed as reduction of bacterial burden in peritoneal lavage by measuring survival rate at 10 mg/kg, ip administered 5 hrs before bacterial infection measured up to 7 days; assay type: functional, organism-based; design: dose 10 mg/kg; in short: as §3
BMDM [17] = assay: Increase of CCL2 protein level in mouse BMDM at 20 ug/ml after 18 hrs by ELISA; assay type: functional; in short: as §2
Mus musculus [18] = assay: Stimulation of innate immune response in Kunming mouse assessed as protection against Staphylococcus aureus ATCC 25923-induced mortality by measuring survival rate at 10 mg/kg, ip administered 5 hrs before bacterial infection measured up to 7 days; assay type: functional; conditions: route intraperitoneal
In short: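 Female Kunming mice (18−22 g) received a single ip dose in sterile saline 5 h before ip challenge with P. aeruginosa 27853 (8 × 10^7 CFU/mouse; n = 8) or S. aureus 25923 (2 × 10^8 CFU/mouse; n = 10). Mice were checked every 6 h for up to 7 days, with a humane end point. Curves were compared by log-rank test.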

BMDM [19] = assay: Increase of IL-10 protein level in mouse BMDM at 20 ug/ml after 18 hrs by ELISA; assay type: functional; in short: as §2
[20] = Increase of IL-10 protein level in mouse BMDM at 10 ug/ml after 18 hrs by ELISA; assay type: functional; in short: as §2
BMDM [21] = assay: Induction of CCL7 mRNA up-regulation in mouse BMDM at 20 ug/ml after 3 hrs by qRT-PCR analysis; assay type: functional; in short: as §1
BMDM [22] = assay: Increase of CXCL1 protein level in mouse BMDM at 20 ug/ml after 18 hrs by ELISA; assay type: functional; in short: as §2
[23] = Induction of IL-1Ra mRNA up-regulation in mouse BMDM at 20 ug/ml after 3 hrs by qRT-PCR analysis relative to control; assay type: functional; in short: as §1
PBMC = assay: Increase of cytokine production in human PBMC by qRT-PCR analysis; assay type: functional, cell-based
Mus musculus [24] = assay: Stimulation of innate immune response in Kunming mouse assessed as protection against drug-resistant Pseudomonas aeruginosa-induced mortality by measuring survival rate at 10 mg/kg, ip administered 5 hrs before bacterial infection measured up to 7 days; assay type: functional; conditions: route intraperitoneal
In short: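 Female Kunming mice (18−22 g) were dosed ip in sterile saline at 10 mg/kg, 5 h before ip challenge with clinical drug-resistant isolates: E. coli (n = 12), P. aeruginosa (n = 10) or S. aureus (n = 15). Survival was recorded for up to 7 days, with checks every 6 h and euthanasia by CO2 at the humane end point.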

Mus musculus [25] = assay: Stimulation of innate immune response in Kunming mouse assessed as increase of IL-1beta level in peritoneal lavage at 10 mg/kg, ip after 5 hrs; assay type: functional, organism-based; design: dose 10 mg/kg; in short: as §4
BMDM [26] = assay: Induction of CXCL2 mRNA up-regulation in mouse BMDM at 20 ug/ml after 3 hrs by qRT-PCR analysis; assay type: functional; in short: as §1
Mus musculus [27] = assay: Stimulation of innate immune response in Kunming mouse assessed as increase of IL-6 level in peritoneal lavage at 10 mg/kg, ip after 5 hrs; assay type: functional, organism-based; design: dose 10 mg/kg; in short: as §4

CC[C@H](C)[C@H](NC(=O)[C@@H](NC(=O)[C@H](CCCNC(=N)N)NC(=O)[C@@H]1CCCN1C(=O)[C@H](CCCCN)NC(=O)[C@H](CCCCN)NC(=O)[C@H](Cc1ccccc1)NC(=O)[C@H](Cc1ccccc1)NC(=O)[C@H](CCCCN)NC(=O)[C@H](CCCCN)NC(=O)[C@H](C)NC(=O)[C@H](CCCNC(=N)N)NC(=O)[C@H](CCCCN)NC(=O)[C@H](CCCCN)NC(=O)[C@@H](NC(=O)[C@H](CO)NC(=O)[C@H](CC(N)=O)NC(=O)[C@H](CCCCN)NC(=O)[C@H](CC(C)C)NC(=O)[C@H](CCCCN)NC(=O)[C@H](CCCCN)NC(=O)[C@H](Cc1ccccc1)NC(=O)[C@H](Cc1ccccc1)NC(=O)[C@@H](N)CCCCN)C(C)C)C(C)C)C(=O)NCC(=O)N[C@H](C(=O)N[C@@H](CO)C(=O)N[C@H](C(=O)N1CCC[C@H]1C(=O)N[C@@H](Cc1ccccc1)C(=O)O)[C@@H](C)CC)C(C)C (H-KFFKKLKNSVKKRAKKFFKKPRVIGVSIPF-OH)
1450 pg/mL: Activity [15]
inactive: Activity (BMDM [2]) | Activity (Mus musculus [4]) | Activity (Mus musculus [5]) | Activity (BMDM [6]) | inhibition (RAW264.7 [12]) | Activity (Mus musculus [25]) | Activity (Mus musculus [27])
95%: survival at 10 mg/kg (Mus musculus [24])
> 60%: survival at 10 mg/kg (Mus musculus [18])
active: Activity (BMDM [1]) | Activity (BMDM [3]) | Activity (BMDM [7]) | Activity (Mus musculus [8]) | Activity (BMDM [9]) | Activity (Mus musculus [10]) | inhibition (RAW264.7 [11]) | Activity (BMDM [13]) | Activity (THP-1) | Activity (Mus musculus [14]) | Activity (Mus musculus [16]) | Activity (BMDM [17]) | Activity (BMDM [19]) | Activity (BMDM [21]) | Activity (BMDM [22]) | Activity (PBMC) | Activity (BMDM [26])
25: fold change (FC) [23]
156 pg/mL: Activity [20]
